{
  "source": "paper PMC8311649",
  "about": "(Journal of Medicinal Chemistry, 2021)",
  "key": {"[1]": {"tested_on": "strains expressing class C and OXA-48 β-lactamases", "assay": "Ceftibuten rescue against representative ceftibuten-resistant strains", "format": "cell-based, K. pneumoniae and E. coli", "conditions": "ceftibuten fixed at 1 μg/mL", "procedure,_shortened": "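Clinical isolates of E. coli and K. pneumoniae carrying the named β-lactamase classes were tested with ceftibuten held at 1 μg/mL. The value is the minimum concentration of the β-lactamase inhibitor that restores ceftibuten antibacterial activity.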"}, "[2]": {"assay": "Metabolic stability, plasma", "format": "in vitro ADME", "conditions": "human"}, "[3]": {"assay": "Oral bioavailability PK screening in rats", "format": "in vivo", "conditions": "rat; oral gavage; dose not given", "procedure,_shortened": "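Rats were dosed orally with the ester prodrug. F is percent absolute oral bioavailability, corrected for the molecular-weight difference between prodrug and parent.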"}, "[4]": {"assay": "Bidirectional permeability through Caco-2 monolayers", "format": "in vitro ADME, human", "conditions": "human, Caco-2, pH 7.4, recovery (%), 5 µM, 120 minutes"}, "Caco-2 cell monolayers": {"tested_on": "Caco-2 cell monolayers", "assay": "Bidirectional permeability through Caco-2 monolayers", "format": "in vitro ADME, human", "conditions": "for significant efflux: from ER and Papp (B-to-A); for absorption potential classification: from Papp (A-to-B)"}, "[5]": {"assay": "Metabolite profiling in cryopreserved hepatocytes", "format": "in vitro ADME", "conditions": "all species"}, "SHV-5 (class A)": {"target": "SHV-5 (class A) (Klebsiella pneumoniae, UniProt P0A3M1)", "sequence (P0A3M1 22-286, species assumed)": "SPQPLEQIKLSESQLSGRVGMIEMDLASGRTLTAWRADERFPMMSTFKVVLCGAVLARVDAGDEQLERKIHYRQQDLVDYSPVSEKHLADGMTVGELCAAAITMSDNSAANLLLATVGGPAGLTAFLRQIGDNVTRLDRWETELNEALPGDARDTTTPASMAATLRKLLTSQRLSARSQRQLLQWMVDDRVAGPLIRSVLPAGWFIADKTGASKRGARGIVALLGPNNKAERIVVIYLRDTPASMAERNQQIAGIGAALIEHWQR", "assay": "β-lactamase inhibition assay, SHV-5", "format": "biochemical"}, "[6]": {"assay": "Metabolic stability across all matrixes and species", "format": "in vitro ADME", "conditions": "CD-1 (mouse), Sprague-Dawley (rat), beagle (dog), cynomolgus monkey, human, intestinal S9, liver S9 and plasma"}, "[7]": {"tested_on": "E. coli expressing TEM-1 + CTX-M-15, CTX-M-15, or KPC-2 + SHV-12", "assay": "Murine ascending UTI model", "parameters": "species or system C3H/HeJ mice", "conditions": "mouse, in vivo"}},
  "note": "pIC50: −log10 of the molar value.",
  "data": [
    {"smiles": "O=C(CCC(F)(F)F)N[C@H]1Cc2cccc(C(=O)O)c2OB1O", "note": "[compound 7, (R)-2-Hydroxy-3-(4,4,4-trifluorobutanamido)-3,4-dihydro-2H-benzo[e][1,2]oxaborinine-8-carboxylic Acid]", "values": [
      {"measurement": "activity rescuing ceftibuten (in words)", "setting": "[1]", "value": "reduced activity"}
    ]},
    {"smiles": "CCC(=O)N[C@H]1Cc2cccc(C(=O)OCOC(=O)C(CC)CC)c2OB1O", "note": "[compound 36, ((2-Ethylbutanoyl)oxy)methyl (R)-2-Hydroxy-3-propionamido-3,4-dihydro-2H-benzo[e][1,2]oxaborinine-8-carboxylate]", "values": [
      {"measurement": "half-life at 3 µM", "setting": "[2]", "value": "~11", "unit": "min"},
      {"measurement": "oral bioavailability (F) in rats", "setting": "[3]", "value": "highest oral bioavailability"},
      {"measurement": "recovery at 120 min, 5 µM", "setting": "[4]; A-to-B", "value": 90, "unit": "%"},
      {"measurement": "recovery at 120 min, 5 µM", "setting": "[4]; B-to-A", "value": 98, "unit": "%"},
      {"measurement": "significant efflux", "setting": "Caco-2 cell monolayers", "value": "yes (ER ≥ 2.0 and Papp (B-to-A) ≥ 1.0 × 10^–6 cm/s)"},
      {"measurement": "absorption potential classification", "setting": "Caco-2 cell monolayers", "value": "high (Papp (A-to-B) ≥ 1.0 × 10^–6 cm/s: high)"},
      {"measurement": "parent remaining after hepatocyte incubation", "setting": "[5]; 2 µM and 20 µM, 37 °C, 240 min", "value": "0–5%"},
      {"measurement": "metabolites detected after hepatocyte incubation", "setting": "[5]; metabolite identified as 5 (hydrolysis)", "value": "one metabolite"}
    ]},
    {"smiles": "CCC(=O)N[C@H]1Cc2cccc(C(=O)OCOC(=O)C(C)(C)C)c2OB1O", "note": "[compound 20, (Pivaloyloxy)methyl (R)-2-Hydroxy-3-propionamido-3,4-dihydro-2H-benzo[e][1,2]oxaborinine-8-carboxylate]", "values": [
      {"measurement": "oral bioavailability (F) in rats", "setting": "[3]", "value": "highest oral bioavailability"}
    ]},
    {"smiles": "C#CCCC(=O)N[C@H]1Cc2cccc(C(=O)O)c2OB1O", "note": "[compound 12, (R)-2-Hydroxy-3-(pent-4-ynamido)-3,4-dihydro-2H-benzo[e][1,2]oxaborinine-8-carboxylic Acid]", "values": [
      {"measurement": "activity rescuing ceftibuten (in words)", "setting": "[1]", "value": "reduced activity"}
    ]},
    {"smiles": "CC(F)(F)CCC(=O)N[C@H]1Cc2cccc(C(=O)O)c2OB1O", "note": "[compound 14, (R)-3-(4,4-Difluoropentanamido)-2-hydroxy-3,4-dihydro-2H-benzo[e][1,2]oxaborinine-8-carboxylic Acid]", "values": [
      {"measurement": "pIC50", "setting": "SHV-5 (class A)", "value": 8.22},
      {"measurement": "activity rescuing ceftibuten (in words)", "setting": "[1]", "value": "reduced activity"}
    ]},
    {"smiles": "CCC(=O)N[C@H]1Cc2cccc(C(=O)O)c2OB1O", "note": "[compound 5, (R)-2-Hydroxy-3-propionamido-3,4-dihydro-2H-benzo[e][1,2]oxaborinine-8-carboxylic Acid]", "values": [
      {"measurement": "half-life at 3 µM", "setting": "[6]", "value": "> 120", "unit": "min"},
      {"measurement": "recovery at 120 min, 5 µM", "setting": "[4]; A-to-B", "value": 103, "unit": "%"},
      {"measurement": "recovery at 120 min, 5 µM", "setting": "[4]; B-to-A", "value": 106, "unit": "%"},
      {"measurement": "significant efflux", "setting": "Caco-2 cell monolayers", "value": "no"},
      {"measurement": "absorption potential classification", "setting": "Caco-2 cell monolayers", "value": "low (Papp (A-to-B) < 1.0 × 10^–6 cm/s: low)"}
    ]},
    {"smiles": "Nc1nc(/C(=C/CC(=O)O)C(=O)N[C@@H]2C(=O)N3C(C(=O)O)=CCS[C@H]23)cs1", "note": "[CTB, ceftibuten]", "values": [
      {"measurement": "cfu reductions in the bladder", "setting": "[7]", "value": "≤ 2", "unit": "log10"},
      {"measurement": "cfu reductions in urine", "setting": "[7]", "value": "≤ 2", "unit": "log10"},
      {"measurement": "cfu reductions in the kidneys", "setting": "[7]; sc", "value": "minimal cfu reductions"}
    ]}
  ]
}
